Key:
[1] = biological target: Nitric oxide synthase, inducible (Homo sapiens, UniProt P35228); assay: Inhibition of human iNOS expressed in HEK293 cells assessed as inhibition of nitric oxide production after 18 hrs using 2,3-diaminonaphthalene by fluorescence assay; type: cell-based
How it was run: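 HEK293 cells grown to ~70% confluence in DMEM/10% FBS with pen/strep, transiently transfected with 10 μg human or murine iNOS plasmid plus Fugene 6 for 4 h at 37 °C, 10% CO2. Cells replated at 5e5 cells/mL and dosed with compound at once; 1400W (100 μM final) as positive control. After 18 h, DAN (10 μg/mL final) in HCl (0.1 N final) added for 20 min at room temperature. Fluorescence read after NaOH (0.12 N final).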

Nitric oxide synthase 1 = Nitric oxide synthase 1 (Homo sapiens, UniProt P29475); assay: Inhibition of human nNOS expressed in HEK293 cells assessed as inhibition ionomycin induced nitric oxide production incubated for 24 hrs measured after 18 hrs of ionomycin challenge using 2,3-diaminonaphthalene by fluorescence assay; type: cell-based
Sequence of Nitric oxide synthase 1 (P29475 whole entry): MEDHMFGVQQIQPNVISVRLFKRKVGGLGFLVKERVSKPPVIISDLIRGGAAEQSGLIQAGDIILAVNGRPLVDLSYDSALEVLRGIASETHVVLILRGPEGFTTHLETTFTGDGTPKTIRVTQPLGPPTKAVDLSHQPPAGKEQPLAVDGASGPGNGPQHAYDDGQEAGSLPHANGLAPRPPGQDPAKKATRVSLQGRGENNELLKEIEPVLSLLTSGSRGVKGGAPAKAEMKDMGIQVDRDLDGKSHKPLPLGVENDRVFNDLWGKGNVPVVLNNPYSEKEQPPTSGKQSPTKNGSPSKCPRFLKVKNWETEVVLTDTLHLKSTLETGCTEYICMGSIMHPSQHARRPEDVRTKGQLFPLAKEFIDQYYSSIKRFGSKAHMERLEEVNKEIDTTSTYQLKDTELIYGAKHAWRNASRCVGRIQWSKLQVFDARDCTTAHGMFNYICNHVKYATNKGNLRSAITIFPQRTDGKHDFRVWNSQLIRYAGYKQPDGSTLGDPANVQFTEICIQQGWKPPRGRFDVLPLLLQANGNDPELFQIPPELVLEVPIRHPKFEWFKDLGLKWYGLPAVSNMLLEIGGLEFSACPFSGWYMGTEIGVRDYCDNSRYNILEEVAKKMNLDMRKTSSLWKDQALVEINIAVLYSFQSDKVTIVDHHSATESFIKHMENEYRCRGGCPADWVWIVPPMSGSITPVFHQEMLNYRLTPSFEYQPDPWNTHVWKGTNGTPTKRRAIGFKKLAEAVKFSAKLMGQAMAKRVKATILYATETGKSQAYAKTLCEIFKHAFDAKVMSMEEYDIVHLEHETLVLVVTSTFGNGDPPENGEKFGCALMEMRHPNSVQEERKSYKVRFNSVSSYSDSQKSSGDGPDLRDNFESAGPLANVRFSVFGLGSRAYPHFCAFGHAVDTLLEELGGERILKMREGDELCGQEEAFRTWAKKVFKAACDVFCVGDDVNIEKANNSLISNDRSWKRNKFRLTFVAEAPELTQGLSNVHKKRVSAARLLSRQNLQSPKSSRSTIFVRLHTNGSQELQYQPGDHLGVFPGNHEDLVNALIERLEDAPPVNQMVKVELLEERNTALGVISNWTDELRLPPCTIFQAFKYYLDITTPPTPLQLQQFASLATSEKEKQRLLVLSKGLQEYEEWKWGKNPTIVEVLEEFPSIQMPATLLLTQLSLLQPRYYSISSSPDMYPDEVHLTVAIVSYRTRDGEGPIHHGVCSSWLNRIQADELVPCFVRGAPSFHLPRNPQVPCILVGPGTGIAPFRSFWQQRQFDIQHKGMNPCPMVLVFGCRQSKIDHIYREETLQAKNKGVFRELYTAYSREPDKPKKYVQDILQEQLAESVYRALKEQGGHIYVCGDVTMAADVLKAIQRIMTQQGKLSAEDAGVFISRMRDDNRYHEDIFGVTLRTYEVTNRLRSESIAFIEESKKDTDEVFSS
How it was run: (§1)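 HEK293 cells transfected for 4 h at 37 °C with human nNOS (10 μg) or human eNOS (15 μg) plasmid (Fugene 6, 3:1). Cells replated at 5e5 cells/mL and dosed with compound at once; SEITU (100 μM final) as positive control. After 24 h, cells activated with A23187 (83 nM final) for eNOS or ionomycin (30 μM final) for nNOS. NO read 18 h later as nitrite-DAN fluorescence.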

Nitric oxide synthase 3 = biological target: T1, Nitric oxide synthase 3 (Homo sapiens, UniProt P29474); assay: Inhibition of human eNOS expressed in HEK293 cells assessed as inhibition A23187 induced nitric oxide production incubated for 24 hrs measured after 18 hrs of […] challenge using 2,3-diaminonaphthalene by fluorescence assay; type: cell-based; how it was run: as §1
T1 sequence (P29474 whole entry): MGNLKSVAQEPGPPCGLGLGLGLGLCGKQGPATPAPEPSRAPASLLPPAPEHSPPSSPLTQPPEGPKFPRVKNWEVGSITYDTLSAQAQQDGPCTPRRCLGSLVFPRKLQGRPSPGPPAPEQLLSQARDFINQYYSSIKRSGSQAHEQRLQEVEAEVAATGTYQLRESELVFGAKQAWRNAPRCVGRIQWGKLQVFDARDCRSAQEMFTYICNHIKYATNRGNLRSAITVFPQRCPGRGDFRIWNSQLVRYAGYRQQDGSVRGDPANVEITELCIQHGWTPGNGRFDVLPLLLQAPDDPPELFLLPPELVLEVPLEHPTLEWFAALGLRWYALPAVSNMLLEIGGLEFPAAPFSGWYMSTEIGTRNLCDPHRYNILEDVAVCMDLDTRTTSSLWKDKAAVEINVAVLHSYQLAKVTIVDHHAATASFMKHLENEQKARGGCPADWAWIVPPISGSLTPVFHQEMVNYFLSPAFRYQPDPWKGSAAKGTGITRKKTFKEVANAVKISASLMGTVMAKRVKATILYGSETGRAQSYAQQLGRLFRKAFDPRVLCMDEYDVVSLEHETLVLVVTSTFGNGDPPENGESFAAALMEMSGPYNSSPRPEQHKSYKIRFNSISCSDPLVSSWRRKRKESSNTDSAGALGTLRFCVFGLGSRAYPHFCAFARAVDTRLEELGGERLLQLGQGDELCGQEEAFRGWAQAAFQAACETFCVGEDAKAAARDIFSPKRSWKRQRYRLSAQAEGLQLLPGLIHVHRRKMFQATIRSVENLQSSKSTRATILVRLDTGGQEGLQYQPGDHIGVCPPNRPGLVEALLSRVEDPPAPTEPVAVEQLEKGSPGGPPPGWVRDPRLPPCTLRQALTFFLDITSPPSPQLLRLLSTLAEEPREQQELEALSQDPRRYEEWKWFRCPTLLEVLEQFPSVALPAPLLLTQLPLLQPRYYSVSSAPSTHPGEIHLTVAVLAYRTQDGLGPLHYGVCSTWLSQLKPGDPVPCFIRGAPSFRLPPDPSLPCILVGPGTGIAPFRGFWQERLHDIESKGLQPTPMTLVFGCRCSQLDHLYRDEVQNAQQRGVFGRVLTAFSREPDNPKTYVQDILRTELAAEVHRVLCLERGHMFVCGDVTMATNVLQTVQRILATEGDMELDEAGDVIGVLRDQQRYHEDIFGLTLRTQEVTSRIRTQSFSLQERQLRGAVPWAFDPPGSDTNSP

Liver = assay: Half life in mouse liver microsomes assessed as formation of oxidation product and glucuronide conjugate; type: ADME, Microsome
How it was run: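 Mouse liver microsomes run under combined phase I oxidation and phase II glucuronide conjugation; half-life reported in minutes.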

Homo sapiens [2] = organism: Homo sapiens; assay: Ratio of IC50 for human eNOS to EC50 for human iNOS
Homo sapiens [3] = organism: Homo sapiens; assay: Ratio of IC50 for human nNOS to EC50 for human iNOS
[4] = biological target: T2, Nitric oxide synthase 3 (Homo sapiens) (UniProt P29474); assay: Inhibition of human eNOS expressed in HEK293 cells assessed as inhibition A23187 induced nitric oxide production at 100 uM incubated for 24 hrs measured after 18 hrs of […] challenge using 2,3-diaminonaphthalene by fluorescence assay; type: cell-based
T2 sequence (whole entry): T1 sequence (P29474 whole entry)

Sequence of Nitric oxide synthase, inducible (P35228 whole entry): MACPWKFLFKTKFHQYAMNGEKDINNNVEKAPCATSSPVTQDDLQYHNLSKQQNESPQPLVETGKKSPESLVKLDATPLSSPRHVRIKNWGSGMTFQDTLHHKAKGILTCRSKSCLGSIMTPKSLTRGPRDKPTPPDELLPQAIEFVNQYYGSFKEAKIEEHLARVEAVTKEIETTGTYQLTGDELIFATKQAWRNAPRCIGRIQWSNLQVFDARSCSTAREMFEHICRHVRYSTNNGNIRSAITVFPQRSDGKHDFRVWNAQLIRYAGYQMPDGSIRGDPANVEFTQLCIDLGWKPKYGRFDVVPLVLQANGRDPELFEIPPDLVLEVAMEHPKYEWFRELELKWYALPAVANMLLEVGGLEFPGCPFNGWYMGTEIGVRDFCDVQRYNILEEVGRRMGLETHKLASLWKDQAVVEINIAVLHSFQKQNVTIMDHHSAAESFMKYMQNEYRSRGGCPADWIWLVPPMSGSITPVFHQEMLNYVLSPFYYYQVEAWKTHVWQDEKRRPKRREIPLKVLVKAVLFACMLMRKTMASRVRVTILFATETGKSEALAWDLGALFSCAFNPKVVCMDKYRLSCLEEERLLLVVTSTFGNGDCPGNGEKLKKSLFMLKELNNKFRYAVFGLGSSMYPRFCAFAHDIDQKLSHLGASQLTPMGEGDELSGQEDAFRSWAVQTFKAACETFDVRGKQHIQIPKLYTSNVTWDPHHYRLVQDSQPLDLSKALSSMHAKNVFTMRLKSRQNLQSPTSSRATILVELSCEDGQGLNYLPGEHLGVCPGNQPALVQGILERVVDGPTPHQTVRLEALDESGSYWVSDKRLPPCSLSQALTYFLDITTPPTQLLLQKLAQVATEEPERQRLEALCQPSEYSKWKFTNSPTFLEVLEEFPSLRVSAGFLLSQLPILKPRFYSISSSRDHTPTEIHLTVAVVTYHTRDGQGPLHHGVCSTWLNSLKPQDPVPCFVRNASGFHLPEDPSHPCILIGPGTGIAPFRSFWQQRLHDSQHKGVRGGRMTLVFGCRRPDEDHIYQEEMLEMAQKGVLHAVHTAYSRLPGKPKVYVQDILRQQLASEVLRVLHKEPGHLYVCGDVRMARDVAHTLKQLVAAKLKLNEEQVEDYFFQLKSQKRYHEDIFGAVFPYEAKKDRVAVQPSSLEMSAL

Structure (SMILES) | EC50 [1] | EC50 (Nitric oxide synthase 1) | EC50 (Nitric oxide synthase 3) | t1/2 (Liver) | Ratio EC50 (Homo sapiens [2]) | Ratio EC50 (Homo sapiens [3]) | inhibition [4]
O=c1cc(Cn2c(C3CCCC3)nc3ccccc32)c2ccc(F)c(F)c2[nH]1 | 750 nM | 770 nM | > 100000 nM | > 2 h | > 133 | 1 | < 50%
O=c1cc(Cn2c(-c3ccncc3)nc3ccccc32)c2ccc(F)c(F)c2[nH]1 | 2200 nM | 2900 nM | 4200 nM | 1.07 h | 1.9 | 1.3 | –
Cc1cnccc1-c1nc2ccccc2n1Cc1cc(=O)[nH]c2c(F)c(F)ccc12 | 340 nM | 990 nM | 1300 nM | > 2 h | 3.8 | 2.9 | –
O=c1cc(Cn2c(CC3CC3)nc3ccccc32)c2ccc(F)c(F)c2[nH]1 | 600 nM | 950 nM | 3900 nM | > 2 h | 6.5 | 1.6 | –
CC(C)Cc1nc2nccnc2n1Cc1cc(=O)[nH]c2c(F)c(F)ccc12 | – | – | – | – | 440 | 3.4 | –
O=c1cc(Cn2c(C3CCC3)nc3c(Cl)ccnc32)c2ccc(F)c(F)c2[nH]1 | 270 nM | 760 nM | > 100000 nM | 0.6 h | > 370 | 2.8 | < 50%
CC(C)c1nc2nccnc2n1Cc1cc(=O)[nH]c2c(F)c(F)ccc12 | 850 nM | 610 nM | 13000 nM | > 2 h | 15 | 0.7 | –
O=c1cc(Cn2c(C3CCC3)nc3ccncc32)c2ccc(F)c(F)c2[nH]1 | 460 nM | 730 nM | > 100000 nM | – | > 220 | 1.6 | < 50%
O=c1cc(Cn2c(C3CCCCC3)nc3ccccc32)c2ccc(F)c(F)c2[nH]1 | 8900 nM | 5000 nM | > 100000 nM | > 2 h | > 11 | 0.6 | < 50%
O=c1cc(Cn2c(C3CCC3)nc3cnccc32)c2ccc(F)c(F)c2[nH]1 | 18000 nM | 24000 nM | 21000 nM | > 2 h | 1.2 | 1.3 | –
O=c1cc(Cn2c(C3CCCC3)nc3nccnc32)c2ccc(F)c(F)c2[nH]1 | 280 nM | 1000 nM | > 100000 nM | > 2 h | > 360 | 3.6 | –
O=c1cc(Cn2c(C3CCC3)nc3ncccc32)c2ccc(F)c(F)c2[nH]1 | 590 nM | 520 nM | 8800 nM | > 2 h | 15 | 0.9 | –
Cc1ccnc2c1nc(C1CCC1)n2Cc1cc(=O)[nH]c2c(F)c(F)ccc12 | 270 nM | 1600 nM | > 100000 nM | 1.53 h | > 800 | – | < 50%
O=c1cc(Cn2c(CC3CCC3)nc3ccccc32)c2ccc(F)c(F)c2[nH]1 | 540 nM | 650 nM | 2900 nM | 0.467 h | 5.4 | 1.2 | –
COc1ccnc2c1nc(C1CCC1)n2Cc1cc(=O)[nH]c2c(F)c(F)ccc12 | 210 nM | 1300 nM | > 100000 nM | > 2 h | > 480 | 6.2 | < 50%
CCCc1nc2ccccc2n1Cc1cc(=O)[nH]c2c(F)c(F)ccc12 | 730 nM | 690 nM | 1300 nM | > 2 h | 1.8 | 0.9 | –
O=c1cc(Cn2c(C3CC(F)(F)C3)nc3nccnc32)c2ccc(F)c(F)c2[nH]1 | 120 nM | 1100 nM | 9200 nM | > 2 h | 77 | 9.2 | –
CC(C)CCc1nc2ccccc2n1Cc1cc(=O)[nH]c2c(F)c(F)ccc12 | 1360 nM | 650 nM | > 100000 nM | > 2 h | > 74 | 0.5 | < 50%
Cc1ncsc1C(=O)N(Cc1cc(=O)[nH]c2c(F)cccc12)c1ccccc1 | – | – | – | – | > 500 | > 50 | –
O=c1cc(Cn2c(C3CC(F)(F)C3)nc3nccnc32)c2cccc(F)c2[nH]1 | – | – | – | – | > 460 | 14 | –
CC(C)Cc1nc2nccnc2n1Cc1cc(=O)[nH]c2c(F)cccc12 | 290 nM | 6800 nM | > 100000 nM | > 2 h | > 350 | 23 | –
Cc1ncsc1-c1nc2ccccc2n1Cc1cc(=O)[nH]c2c(F)cccc12 | 3700 nM | 4300 nM | 15000 nM | > 2 h | 4.1 | 1.2 | –
O=c1cc(Cn2c(C3CC3)nc3ccccc32)c2ccc(F)c(F)c2[nH]1 | 1600 nM | 1400 nM | 6800 nM | > 2 h | 4.3 | 0.9 | –

— ChEMBL document CHEMBL1800057, “Discovery of dual inducible/neuronal nitric oxide synthase (iNOS/nNOS) inhibitor development candidate 4-((2-cyclobutyl-1H-imidazo[4,5-b]pyrazin-1-yl)methyl)-7,8-difluoroquinolin-2(1H)-one (KD7332) part 2: identification of a novel, potent, and selective series of benzimidazole-quinolinone …” (J Med Chem, 2010)
